The values below come from ChEMBL document CHEMBL2380254, “Optimization of tocotrienols as antiproliferative and antimigratory leads” (Eur J Med Chem, 2013).

By IC50 is commonly meant the concentration needed to halve the response being measured. What is called GI50 is the concentration that inhibits growth by half. A lower GI50 goes with more potent growth inhibition.

Data set [1] concerns MCF-10A. The data set can be described thus: Selectivity index, ratio of IC50 for human MCF10A cells to ratio of IC50 for mouse +SA cells. In kind it is functional. The essentials:
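Index is the IC50 in MCF10A divided by the IC50 in +SA. +SA cells were kept in serum-free DMEM/F12 defined medium and given BSA-conjugated compounds at 0–40 µM (DMSO <0.1%). MCF10A cells were plated at 10×10^4 cells/well and fed compounds in serum-free medium.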

Data set [2] relates to MCF-10A. The experiment in a line: Antiproliferative activity against human MCF10A cells by MTT assay. It is filed as cell-based. The essentials:
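MCF10A kept in DMEM/F12 with 5% horse serum, hydrocortisone, cholera toxin, insulin and EGF, plated at 10 × 10^4 cells/well. Compounds from DMSO stock (final DMSO <0.1%, equal across groups) fed in serum-free media. Viable cell number by MTT; IC50 by non-linear regression.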
(In general: Formazan colour is commonly taken as a measure of viable cells.)

In another data set the test system is +SA cell. The data set can be described thus: Antitumor activity against mouse +SA cells allografted in BALB/c mouse assessed as reduction in tumor volume at 0.5 mg, iv administered on day 40 post challenge for 14 days. It is filed as functional, organism-based. The essentials:
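Female BALB/c mice, 3–4 months old, given 1 × 10^6 +SA cells into the #4 mammary fat pad under ketamine/xylazine. About 40 days later, once tumors were palpable, 0.5 mg in 0.1 mL propylene glycol/DMSO (1:1) by daily tail-vein injection for 14 days; vehicle controls. Caliper volume L×W²/2 and body weight recorded every other day. 14–15 mice/group; ANOVA with Duncan's test.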

The subject of a further data set is Mus musculus. The experiment in a line: Toxicity in BALB/c mouse allografted with mouse +SA cells assessed as body weight change at 0.5 mg, iv administered on day 40 post challenge for 14 days. The following applies: in vivo, 336 h. In kind it is organism-based, +SA cell. The essentials:
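Female BALB/c mice, 3–4 months old, received 1×10^6 +SA cells in 0.1 mL medium into the #4 mammary fat pad. About 40 days later, once tumors were palpable, daily tail-vein injections began for 14 days: 0.5 mg in 0.1 mL propylene glycol/DMSO (1:1), with vehicle controls. Body weight was recorded every other day, with 14–15 mice per group. Analysis used ANOVA with Duncan's test.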

The test system of a further data set is MDA-MB-231. The experiment in a line: Antimigratory activity against human MDA-MB-231 cells after 24 hrs by wound-healing assay. In kind it is functional, cell-based. To be noted: MDA-MB-231, 24 h. The gist of the method: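 MDA-MB-231 in RPMI 1640 with 10% FBS grown to >95% confluent monolayer, scratched with a pipette tip and washed. Then 24 h exposure in 0.5% serum at five non-toxic concentrations in DMSO, triplicate, DMSO as negative control. Diff Quick fixed and stained; migrated cells counted in ≥3 random 40× fields. IC50 = concentration inhibiting migration of 50% of cells.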

The next data set relates to OVCAR-8. The data set can be described thus: Growth inhibition of human OVCAR8 cells after 48 hrs by sulforhodamine B assay. It is filed as functional. To be noted: OVCAR-8, 48 h. The essentials:
(§1)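 NCI-60 panel cells grown in RPMI 1640 with 5% FBS and 2 mM L-glutamine, seeded at 5000–40,000 cells/well and preincubated 24 h. Five 10-fold dilutions (0.001–100 µM) from DMSO stocks were added for 48 h at 37 °C. Adherent cells were fixed with cold TCA (10% final) for 60 min at 4 °C, stained with 0.4% SRB, and read at 515 nm. GI50 was set where 100×(T−T0)/(C−T0)=50.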
In general terms: The SRB assay estimates cell density from bound dye.

In the next data set the test system is SK-MEL-28. The data set can be described thus: Growth inhibition of human SK-MEL-28 cells after 48 hrs by sulforhodamine B assay. The following applies: SK-MEL-28, 48 h. In kind it is functional. The gist of the method: as §1
In the next data set the test system is SNB-75. The experiment in a line: Growth inhibition of human SNB75 cells after 48 hrs by sulforhodamine B assay. The following applies: SNB-75, 48 h. In kind it is functional. The gist of the method: (§2)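 NCI-60 five-dose screen. Cells were grown in RPMI 1640 with 5% FBS and 2 mM L-glutamine, plated at 5000–40,000 cells/well and incubated 24 h before dosing, with T0 plates TCA-fixed. DMSO stocks were diluted to doses of […] and exposed 48 h at 37 °C, 5% CO2. Cells were fixed with cold TCA (final 10%, 60 min, 4 °C), stained with 0.4% SRB in 1% acetic acid for 10 min, solubilized in 10 mM trizma base and read at 515 nm. GI50 is where 100×(T−T0)/(C−T0)=50.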

The test system of a further data set is SW-620. The data set can be described thus: Growth inhibition of human SW620 cells after 48 hrs by sulforhodamine B assay. It is filed as functional. To be noted: SW-620, 48 h. The essentials: as §2
For another data set, the system named is K562. The data set can be described thus: Growth inhibition of human K562 cells after 48 hrs by sulforhodamine B assay. It is filed as functional. To be noted: K562, 48 h. The essentials:
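NCI-60 screen: cells in RPMI 1640 with 5% FBS and 2 mM glutamine, 5000–40,000 cells/well, preincubated 24 h. Five concentrations (10-fold dilutions; 100 to 0.001 µM) applied for 48 h at 37 °C. TCA fixation, SRB stain, absorbance at 515 nm. Time-zero plates included; GI50 where 100×(T−T0)/(C−T0)=50.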

Calls of active or inactive are those of the source. The calls are words filed in the database; no cut-off is given here.

As to `COc1ccc(CCN2COc3c(C)c(C)c4c(c3C2)CC[C@@](C)(CC/C=C(\C)CC/C=C(\C)CCC=C(C)C)O4)cc1OC`, in the data set on MCF-10A [1], the “Ratio IC50” value worked out at 0.39. In the data set on MCF-10A [2], the IC50 came to 0.7 µM.

For `COc1ccc(CCNCc2c(O)c(C)c(C)c3c2CC[C@@](C)(CC/C=C(\C)CC/C=C(\C)CCC=C(C)C)O3)cc1OC`, the outcome with +SA cell was Active. Moreover, the Activity result with Mus musculus is reported as “Non-toxic”.

Turning to `CC(C)=CCC/C(C)=C/CC/C(C)=C/CC[C@]1(C)CCc2cc(O)c(C)c(C)c2O1` [GAMMA-TOCOTRIENOL], the outcome with +SA cell was inactive. In addition, the IC50 in the data set with MDA-MB-231 was above 40 µM; in the data set on MCF-10A [2], 4.4 µM. Further, the “Ratio IC50” value in the data set on MCF-10A [1] amounted to 1.1. For the same compound, the Activity entry in the data set on Mus musculus was “Non-toxic”.

Regarding `CC(C)=CCC/C(C)=C/CC/C(C)=C/CC[C@]1(C)CCc2c3c(cc(C)c2O1)OCN(CCc1ccc(O)cc1)C3`, the GI50 in the data set with OVCAR-8 is 5.84 µM; with SK-MEL-28, 5.59 µM; in the data set on SNB-75, 4.74 µM; in the data set on SW-620, 1.59 µM. For the same compound, the IC50 in the data set on MDA-MB-231 worked out at 2.4 µM; with MCF-10A [2], 1.9 µM. In the data set with MCF-10A [1], the “Ratio IC50” value is listed as 2.09.

With `CC(C)=CCC/C(C)=C/CC/C(C)=C/CC[C@]1(C)CCc2c3c(c(C)c(C)c2O1)OCN(CCCCO)C3`, the 50% growth inhibitory concentration (GI50) in the data set on OVCAR-8 was above 10 µM; with SK-MEL-28, above 10 µM; in the data set on SNB-75, 9.35 µM; in the data set with K562, 2.46 µM. Besides, half-maximal inhibition in the data set with MDA-MB-231 (IC50) was put at 10.7 µM.

`CC(C)=CCC/C(C)=C/CC/C(C)=C/CC[C@]1(C)CCc2c3c(cc(C)c2O1)OCN(CCCCO)C3`: the GI50 in the data set with K562 amounted to 7.42 µM. Further, the IC50 in the data set on MDA-MB-231 amounted to 2.2 µM; in the data set on MCF-10A [2] it was 4.2 µM. Also, the “Ratio IC50” value in the data set on MCF-10A [1] is given as 2.34.

For `CC(C)=CCC/C(C)=C/CC/C(C)=C/CC[C@]1(C)CCc2c3c(c(C)c(C)c2O1)OCN(CCCCCCCCO)C3`, the GI50 turned out to be 2.67 µM in the data set with OVCAR-8, 2.62 µM with SK-MEL-28, 2.38 µM with SNB-75 and 3.5 µM in the data set with K562. Moreover, the IC50 was found to be 4.7 µM in the data set with MDA-MB-231 and 2 µM with MCF-10A [2]. Besides, the “Ratio IC50” value in the data set on MCF-10A [1] was determined as 1.43.

Consider `COc1ccc(CCN2COc3cc(C)c4c(c3C2)CC[C@@](C)(CC/C=C(\C)CC/C=C(\C)CCC=C(C)C)O4)cc1OC`, for which the GI50 in the data set with OVCAR-8 was determined as 2.2 µM; in the data set on SK-MEL-28, 1.75 µM; in the data set on SNB-75, 1.2 µM; in the data set with SW-620, 2 µM.

Take `CC(C)=CCC/C(C)=C/CC/C(C)=C/CC[C@]1(C)CCc2c3c(c(C)c(C)c2O1)OCN(CCCCCO)C3`: the GI50 in the data set on OVCAR-8 was 6.39 µM; with SK-MEL-28 it was 5.89 µM; with SNB-75, 4.03 µM; with SW-620 it was 6.05 µM. In the data set on MCF-10A [1], the “Ratio IC50” value stood at 5.24. Besides, the midpoint of inhibition in the data set on MCF-10A [2], the IC50, lay at 8.9 µM.

As to `CC(C)=CCC/C(C)=C/CC/C(C)=C/CC[C@]1(C)CCc2c3c(cc(C)c2O1)OCN(CCCCCCCCO)C3`, the GI50 in the data set on OVCAR-8 stood at 4.46 µM; with SK-MEL-28 it was 3.43 µM; with SNB-75, 4.11 µM; in the data set on K562, 0.772 µM. Moreover, the figures for the IC50 in the data set with MDA-MB-231 and with MCF-10A [2] were 4.9 µM and 1.7 µM, respectively. Moreover, the “Ratio IC50” value in the data set with MCF-10A [1] turned out to be 2.15.

On to `CC(C)=CCC/C(C)=C/CC/C(C)=C/CC[C@]1(C)CCc2c3c(cc(C)c2O1)OCN(CCCO)C3`, for which the concentration for 50% growth inhibition (GI50) was 1.95 µM in the data set on OVCAR-8, 1.78 µM with SK-MEL-28, 1.29 µM with SNB-75 and 1.83 µM in the data set on SW-620. In addition, the half-maximal inhibitory concentration (IC50) in the data set with MDA-MB-231 stood at 6 µM; with MCF-10A [2] it was 6.5 µM. Further, the “Ratio IC50” value with MCF-10A [1] was found to be 3.61.

Take `CC(C)=CCC/C(C)=C/CC/C(C)=C/CC[C@]1(C)CCc2c3c(cc(C)c2O1)OCN(CCCCCCCCCCO)C3`: the IC50 in the data set on MDA-MB-231 came to 7.2 µM. That is a single-digit micromolar value.

Turning to `CC(C)=CCC/C(C)=C/CC/C(C)=C/CC[C@]1(C)CCc2c3c(cc(C)c2O1)OCN(C1CCN(Cc2ccccc2)CC1)C3`, the GI50 in the data set with OVCAR-8 turned out to be 1.4 µM; with SK-MEL-28, 2.01 µM; with SNB-75, 1.67 µM; with SW-620, 0.48 µM.

On to `CC(C)=CCC/C(C)=C/CC/C(C)=C/CC[C@]1(C)CCc2c3c(c(C)c(C)c2O1)OCN(CCCCCCO)C3`, for which the GI50 in the data set with OVCAR-8 was determined as 3.06 µM; in the data set on SK-MEL-28, 2.76 µM; with SNB-75 it was 2.46 µM; with K562 it was 2.96 µM.

For the compound `CC(C)=CCC/C(C)=C/CC/C(C)=C/CC[C@]1(C)CCc2c3c(cc(C)c2O1)OCN(CCCCCO)C3`, the GI50 was 6.39 µM with OVCAR-8, 5.89 µM in the data set on SK-MEL-28, 4.03 µM in the data set on SNB-75 and 6.05 µM with SW-620. Besides, the “Ratio IC50” value in the data set on MCF-10A [1] was 6.57. For the same compound, in the data set on MCF-10A [2], the half-maximal inhibitory concentration (IC50) was 4.6 µM.

`CC(C)=CCC/C(C)=C/CC/C(C)=C/CC[C@]1(C)CCc2c3c(c(C)c(C)c2O1)OCN(CCc1ccc(O)cc1)C3`: the values for the IC50 in the data set on MDA-MB-231 and in the data set with MCF-10A [2] were 4.5 µM and 8.5 µM, respectively. In addition, the “Ratio IC50” value in the data set with MCF-10A [1] was determined as 5.67.

In the case of `CC(C)=CCC/C(C)=C/CC/C(C)=C/CC[C@]1(C)CCc2c3c(cc(C)c2O1)OCN(CCCCCCO)C3`, the GI50 came out at 4.45 µM in the data set on OVCAR-8, 2.01 µM with SK-MEL-28, 3.14 µM with SNB-75 and 0.81 µM in the data set on K562. In addition, the IC50 came out at 1.5 µM in the data set with MDA-MB-231 and 2.5 µM in the data set on MCF-10A [2]. Besides, the “Ratio IC50” value in the data set on MCF-10A [1] is recorded as 1.92.
